Experimental findings from ChEMBL document CHEMBL1149024, “Naturally occurring antiacne agents” (1994) are described below.

In assay [1] the test system is Cutibacterium acnes. As to the kind of experiment: Antimicrobial activity Propionibacterium acnes ATCC 11827 after 2 days by broth dilution method. The assay is classed as functional. Conditions: Cutibacterium acnes, ATCC 11827, 48 h; for MIC: read-out: MIC. In short, it runs like this:
(§1)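 Serial twofold dilutions in DMF; 30 µl of each added to 3 ml NYG broth (0.8% nutrient broth, 0.5% yeast extract, 0.1% glucose), then inoculated with 30 µl of a two-day-old culture. Incubated 2 days at 37°; growth read as turbidity (OD 660 nm). MIC is the lowest concentration giving complete growth inhibition, determined at least twice.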
For orientation: In broth dilution the organism is exposed to a series of concentrations in liquid medium.

Assay [2] relates to Cutibacterium acnes. Kind of assay: Antimicrobial activity Propionibacterium acnes ATCC 11827 up to 200 ug/ml after 2 days by broth dilution method. Type of assay: functional, organism-based. In short, it runs like this: as §1
The test system of assay [3] is Cutibacterium acnes. Kind of assay: Antimicrobial activity Propionibacterium acnes ATCC 11827 after 2 days by twofold dilution method in presence of 1000 units of lipase. Type of assay: functional. The settings on record: ATCC 11827, 48 h.

In brackets after ≈: the same amount, converted by molar mass. Activity calls are given as the source filed them. No cut-off for these calls is given here.

One may read the MIC as the lowest concentration found to suppress growth. What is called MBC is the lowest tested concentration that kills the bacteria rather than only halting them. Higher therefore signals less potent killing.

In the case of `CC1=CCC2C(C1)C2(C)C` (configuration not stated) [CARENE], the minimum inhibitory concentration (MIC) in the assay on Cutibacterium acnes [1] worked out at 50 µg/mL (≈ 367 µM).

Take `CCCCCCCCCCCCCCCCCCO` [CETOSTEARYL ALCOHOL]: the minimum inhibitory concentration (MIC) in the assay on Cutibacterium acnes [1] is more than 800 µg/mL.

For the compound `CCCCCCCCCCCCCCCCO` [CETYL ALCOHOL], in the assay on Cutibacterium acnes [1], the MBC stood at 1.56 µg/mL (≈ 6.43 µM) and the MIC was found to be 0.78 µg/mL (≈ 3.22 µM).

On to `CC(C)CCC[C@@H](C)[C@H]1CC[C@H]2[C@@H]3CC=C4C[C@@H](O)CC[C@]4(C)[C@H]3CC[C@]12C` [CHOLESTEROL], for which the MIC in the assay on Cutibacterium acnes [1] was more than 800 µg/mL.

`CC(C)=CCC/C(C)=C/[C@H](O)C/C(C)=C/CC/C(C)=C/CO` [CRINITOL]: the MIC in the assay with Cutibacterium acnes [1] was found to be 25 µg/mL (≈ 81.6 µM).

`C=C(C)[C@H]1CC=C(C)CC1` [D-LIMONENE]: in the assay on Cutibacterium acnes [1], the MIC stood at 50 µg/mL (≈ 367 µM).

On to `CCCCCCCCC(C)O` (configuration not stated) [DECAN-2-OL], for which, in the assay with Cutibacterium acnes [1], the minimal inhibitory concentration (MIC) amounted to 100 µg/mL (≈ 632 µM).

Regarding `CCCCCCCCCCO` [DECANOL], in the assay with Cutibacterium acnes [1], the MBC amounted to 50 µg/mL (≈ 316 µM) and the MIC was determined as 25 µg/mL (≈ 158 µM).

For `CCCCCCCCCCCC(=O)O` [DODECANOATE], the MIC in the assay with Cutibacterium acnes [1] stood at 50 µg/mL (≈ 250 µM).

In the case of `CCCCCCCCCCCCO` [DODECANOL], in the assay on Cutibacterium acnes [1], the MBC turned out to be 6.25 µg/mL (≈ 33.5 µM) and the MIC worked out at 3.13 µg/mL (≈ 16.8 µM).

For `C=CCc1ccc(O)c(OC)c1` [EUGENOL], in the assay with Cutibacterium acnes [1], the MIC was 50 µg/mL (≈ 304 µM).

Consider `CC(C)=CCC/C(C)=C/CC/C(C)=C/CO` [FARNESOL], for which, in the assay on Cutibacterium acnes [1], the minimal inhibitory concentration (MIC) is 6.25 µg/mL (≈ 28.1 µM).

As for `CC(C)=CCC/C(C)=C/CO` [GERANIOL], in the assay with Cutibacterium acnes [1], the minimal inhibitory concentration (MIC) is 400 µg/mL (≈ 2590 µM).

With `CCCCCC/C=C\CCCCCCCc1cccc(O)c1C(=O)O` [GINGKOLIC ACID], in the assay with Cutibacterium acnes [1], the MIC is 0.78 µg/mL (≈ 2.25 µM).

Consider `CCCC(O)CC` (configuration not stated) [HEXAN-3-OL], for which the minimum inhibitory concentration (MIC) in the assay with Cutibacterium acnes [1] was more than 800 µg/mL.

Turning to `CC(C)c1cccc(=O)c(O)c1` [HINOKITIOL], in the assay with Cutibacterium acnes [1], the minimal inhibitory concentration (MIC) was 12.5 µg/mL (≈ 76.1 µM).

On to `c1ccc2[nH]ccc2c1` [INDOLE], for which the MIC in the assay on Cutibacterium acnes [1] worked out at 200 µg/mL (≈ 1710 µM).

`C/C=C/c1ccc2c(c1)OCO2` [ISOSAFROLE]: in the assay with Cutibacterium acnes [1], the MIC was found to be 200 µg/mL (≈ 1230 µM).

For `C=CC(C)(O)CCC=C(C)C` (configuration not stated) [LINALOOL], the minimum inhibitory concentration (MIC) in the assay on Cutibacterium acnes [1] was found to be 200 µg/mL (≈ 1300 µM).

For the compound `C=C1[C@H]2CC[C@@H]3[C@H]2C(C)(C)CCC[C@]13C` [LONGIFORENE], the MIC in the assay with Cutibacterium acnes [1] is 6.25 µg/mL (≈ 30.6 µM).

As to `CC1CCC(C(C)C)C(O)C1` (configuration not stated) [MENTHOL], in the assay on Cutibacterium acnes [1], the MIC is 400 µg/mL (≈ 2560 µM).

As for `C=CCc1ccc(OC)c(OC)c1` [METHYLEUGENOL], the MIC in the assay on Cutibacterium acnes [1] came out at 200 µg/mL (≈ 1120 µM).

As to `CCCCCCCCCCCCCCO` [MYRISTYL ALCOHOL], in the assay with Cutibacterium acnes [1], the MBC is 1.56 µg/mL (≈ 7.28 µM) and the minimal inhibitory concentration (MIC) stood at 1.56 µg/mL (≈ 7.28 µM).

For the compound `CC(C)c1oc(=O)cc2c1[C@@H](O)[C@H]1OC(=O)[C@@]3(C)[C@@H](O)[C@H]4O[C@H]4[C@@]2(C)[C@@H]13` [NAGILACTONE C], in the assay with Cutibacterium acnes [1], the MIC was more than 800 µg/mL.

For `CC(C)[C@H]1OC(=O)C=C2C13O[C@@H]3[C@H]1OC(=O)[C@@]3(C)[C@@H](O)CC[C@@]2(C)[C@@H]13` (some centres not stated) [NAGILACTONE E], the minimal inhibitory concentration (MIC) with Cutibacterium acnes [1] was more than 800 µg/mL.

Regarding `C=CC(C)(O)CC/C=C(\C)CCC=C(C)C` (configuration not stated) [NEROLIDOL], in the assay with Cutibacterium acnes [1], the minimum inhibitory concentration (MIC) was 25 µg/mL (≈ 112 µM).

With `CCCCCCCCCO` [NONANOL], in the assay on Cutibacterium acnes [1], the minimal bactericidal concentration (MBC) is 200 µg/mL (≈ 1390 µM) and the minimum inhibitory concentration (MIC) was 100 µg/mL (≈ 693 µM).

On to `CCCCCCCCO` [OCTANOL], for which, in the assay with Cutibacterium acnes [1], the MIC came to 200 µg/mL (≈ 1540 µM).

In the case of `CCCCCCCCCCCCCCCOC(=O)CCCCCCCCCCC` [PENTADECANYLDODECANOATE], in the assay with Cutibacterium acnes [2], the result was inactive. Moreover, the minimum inhibitory concentration (MIC) with Cutibacterium acnes [3] stood at 1.56 µg/mL.

Regarding `CC1(C)CCC[C@]2(C)[C@@H](C=O)C(C=O)=CC[C@@H]12` [POLYGODIAL], the minimum inhibitory concentration (MIC) in the assay with Cutibacterium acnes [1] turned out to be 25 µg/mL (≈ 107 µM).

In the case of `C=CCc1ccc2c(c1)OCO2` [SAFROLE], the MIC in the assay on Cutibacterium acnes [1] came to 50 µg/mL (≈ 308 µM).

With `O=C(O)c1ccccc1O` [SALICYLIC ACID], the minimum inhibitory concentration (MIC) in the assay on Cutibacterium acnes [1] came out at 400 µg/mL (≈ 2900 µM).

Take `CC1=CCC(O)(C(C)C)CC1` (configuration not stated) [TERPINEOL]: the MIC in the assay on Cutibacterium acnes [1] is 800 µg/mL (≈ 5190 µM).

For `CC1=CCC(=C(C)C)CC1` [TERPINOLENE], the MIC in the assay with Cutibacterium acnes [1] worked out at 50 µg/mL (≈ 367 µM).

Consider `Cc1ccc(C(C)C)c(O)c1` [THYMOL], for which the minimal inhibitory concentration (MIC) in the assay on Cutibacterium acnes [1] was 200 µg/mL (≈ 1330 µM).

For the compound `CC(C)c1c(O)ccc2c1CC[C@H]1C(C)(C)CCC[C@]21C` [TOTAROL], the MIC with Cutibacterium acnes [1] stood at 0.39 µg/mL (≈ 1.36 µM).

For `C/C=C/c1cc(OC)c(OC)cc1OC` [TRANS-ASARONE], the MIC in the assay on Cutibacterium acnes [1] stood at 100 µg/mL (≈ 480 µM).

In the case of `CCCCCCCCCCCCCO` [TRIDECAN-1-OL], in the assay on Cutibacterium acnes [1], the MBC was 3.13 µg/mL (≈ 15.6 µM) and the minimum inhibitory concentration (MIC) stood at 1.56 µg/mL (≈ 7.79 µM).

`CCCCCCCCCCCO` [UNDECANOL]: in the assay with Cutibacterium acnes [1], the MBC is 25 µg/mL (≈ 145 µM) and the MIC came out at 12.5 µg/mL (≈ 72.5 µM).
